Compound activity as filed in PubChem BioAssay.
Most compounds without a hit are left out; they make up all but 5.7% or so of the library.
SKKanGAS inh: SKKanGAS growth inhibition; S. pyogenes SKKanGAS, kanamycin growth, BacTiter-Glo, 6 h; inhibition, % at 7.5 µM; actives 1.3% (n = 300,000);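 active = mean replicate score, as percent of positive control median, at least 50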;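 also: strain carries kanamycin resistance gene driven by streptokinase promoter and grows in 40 µg/ml kanamycin; loss of luminescence reflects streptokinase promoter inhibition or plain growth inhibition; 0% = median of DMSO wells and 100% = positive control at its reference dose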
Mdm2-MdmX inh: disrupts the human Mdm2-MdmX interaction; O15151+Q00987; SaOS-2 split-luciferase Mdm2/MdmX complementation, luminescence; inhibition, % at 8 µM; actives 3% (n = 330,000); AID 485346;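 active = inhibition of at least 50% at 8 µM in the primary screen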
Target sequence (O15151 whole entry, looked up): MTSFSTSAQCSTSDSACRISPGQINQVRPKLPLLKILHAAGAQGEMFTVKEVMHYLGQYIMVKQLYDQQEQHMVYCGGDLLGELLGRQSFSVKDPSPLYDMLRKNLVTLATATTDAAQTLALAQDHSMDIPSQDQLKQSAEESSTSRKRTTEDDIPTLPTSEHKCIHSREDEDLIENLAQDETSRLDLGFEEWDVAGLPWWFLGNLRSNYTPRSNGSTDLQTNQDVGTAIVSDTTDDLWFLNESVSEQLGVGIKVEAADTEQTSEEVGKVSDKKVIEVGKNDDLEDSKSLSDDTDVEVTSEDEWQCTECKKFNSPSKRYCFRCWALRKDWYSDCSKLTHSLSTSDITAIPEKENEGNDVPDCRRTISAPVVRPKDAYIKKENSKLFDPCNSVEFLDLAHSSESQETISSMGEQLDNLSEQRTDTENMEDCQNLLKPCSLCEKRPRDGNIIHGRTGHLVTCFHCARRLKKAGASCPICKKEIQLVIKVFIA
Target sequence (Q00987 whole entry, looked up): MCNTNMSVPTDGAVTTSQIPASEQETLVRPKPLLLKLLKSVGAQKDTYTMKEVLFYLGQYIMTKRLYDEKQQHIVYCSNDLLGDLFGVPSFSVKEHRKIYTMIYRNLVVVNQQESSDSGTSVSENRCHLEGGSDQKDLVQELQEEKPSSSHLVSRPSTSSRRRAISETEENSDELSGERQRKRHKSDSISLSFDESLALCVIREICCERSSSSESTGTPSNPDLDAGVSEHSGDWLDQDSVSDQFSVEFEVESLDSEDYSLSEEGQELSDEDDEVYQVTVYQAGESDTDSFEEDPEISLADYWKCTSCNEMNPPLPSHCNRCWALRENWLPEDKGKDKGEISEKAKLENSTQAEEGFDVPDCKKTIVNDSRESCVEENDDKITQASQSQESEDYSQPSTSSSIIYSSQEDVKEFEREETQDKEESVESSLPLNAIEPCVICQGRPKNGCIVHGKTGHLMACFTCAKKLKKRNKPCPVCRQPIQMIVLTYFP
Calb FLC: affects C. albicans growth with fluconazole | actives 0.57% (n = 300,000) | growth inhibition, % (no concentration beside the values) | C. albicans CaCi-2 (fluconazole-resistant clinical isolate) + fluconazole, Alamar Blue growth, 48 h | AID 1979;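 active = growth inhibition above about 58% in most replicates, limit read from the data, passing the limit was not always enough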;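 also: all wells also contain fluconazole at 8 µg/ml as a sub-toxic cotreatment; 0% = median of DMSO wells and 100% = median of geldanamycin control wells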
T cruzi repl: T. cruzi replication inhibition; inhibition, % (concentration not given with the values); T. cruzi beta-gal in NIH3T3, luminescence, 90 h; actives 1.4% (n = 300,000);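 active = mean inhibition across valid replicates above about 55%, limit read from the data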;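 also: signal also drops with host cell toxicity which is not excluded here; 0% = plate median of DMSO wells and 100% = zero luminescence signal; higher percent means less beta-gal luminescence so fewer parasites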
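Incubation – ≥90 h infection period, 3 h prior cell attachment · System – NIH/3T3 fibroblasts plus reporter T. cruzi · Doses – compound pinned at 50 nL/well, DMSO · Read-out basis – percent inhibition of parasite-derived β-gal signal · Signal – luminescent β-galactosidase signal after 60 min lysis · Also added – 5000 T. cruzi trypomastigotes/well · Medium – Low-serum DMEM with 2% FBS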
CSC inhib: cancer stem cell inhibition | cancer stem cell-like cells viability, luminescence | inhibition, % at 7.5 µM | actives 1.1% (n = 300,000); in the data active = inhibition above about 75%; tested in HMLE shEcad cells
Beta cell apopt: blocks beta cell apoptosis; actives 0.8% (n = 300,000); INS-1E cytokine-induced death, ATP luminescence, 48 h; percent of positive-control rescue, neutral wells zero; AID 435005; protection from apoptosis, % (no concentration beside the values);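 active = Every replicate reaches about 75%, or at least half do and their mean reaches it too, limit read from the data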;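 also: 0% = cytokine-treated negative control wells and 100% = positive control rescue; higher means more ATP so stronger rescue from cytokine killing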
Mdm2 MdmX conf: human Mdm2/MdmX binding inhibition, confirmed; shares compounds with Mdm2-MdmX inh; luminescent assay; inhibition, % at 8 µM; actives 55% (n = 10,000); in the data active = inhibition above about 40%
Full FLuc ctr: counter-screen for Mdm2/MdmX inhibitors: full-length luciferase. shares compounds with Mdm2-MdmX inh. SaOS-2 full-length luciferase counterscreen, luminescence. inhibition, % at 8 µM. actives 77% (n = 6,200). AID 504607;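 active = mean inhibition at 8 µM reaching about 37%, which flags the compound as non-specific, limit read from the data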;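 also: p53-null SaOS-2 cells with luciferase driven by a doxycycline-inducible promoter; compound on cells about two nights before reading with doxycycline added after day one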
An asterisk follows results filed as active; / = not tested or not shown; ! = a repeat was not active.

SMILES | SKKanGAS inh | Mdm2-MdmX inh | Calb FLC | T cruzi repl | CSC inhib | Beta cell apopt | Mdm2 MdmX conf | others
Cc1ccc(-c2nnc(SCC(=O)Nc3ccccc3F)o2)cc1 | -6.6 | 79.8* | -0.6 | -7.6 | 70.3 | 10.7 | 67.0* | Full FLuc ctr=32.6
O=C(NNC(=O)c1ccc2[nH]c(=O)c(=O)[nH]c2c1)c1cccc(Br)c1 | -0.5 | -4.7 | 8.0 | -13.4 | -4.3 | 3.9 | /
Cc1ccc(NC(=O)COC(=O)CCc2c(C)nc3ncnn3c2C)cc1C | / | 4.6 | / | / | / | -0.7 | /
COc1cc(C(=O)NCCCCc2ccccc2)cc(OC)c1OC | -13.5 | -14.3 | 12.5 | 0.6 | -4.3 | -3.4 | /
NS(=O)(=O)c1ccc(N2N=C(c3ccc(Br)cc3)CC2c2ccc(F)cc2)cc1 (configuration not stated) | 71.6* | 72.3* | 3.5 | 52.6 | 124.7* | -1.0 | 39.4 | Full FLuc ctr=75.2*
COc1cccc(CN2CC(C(=O)NCCn3ccc(C)n3)CCC2=O)c1 (configuration not stated) | -6.1 | -34.4 | 7.6 | -11.8 | -4.6 | -1.1 | /
CCCCCCc1cc2cc(S(=O)(=O)c3ccc(F)c(Cl)c3)c(=O)oc2cc1O | 27.2 | 98.2* | 1.2 | 9.7 | -2.8 | 19.8 | 92.3* | Full FLuc ctr=27.6
Cc1ccc(S(=O)(=O)c2ncccc2[N+](=O)[O-])cc1 | 0.4 | 89.8* | 108.5* | 64.5* | 47.5 | 50.5 | 76.7* | Full FLuc ctr=52.3*
Cc1cc(=O)n2[nH]c(C)c(-c3ccccc3)c2n1 | -0.8 | 28.3 | 12.6 | -20.7 | -14.4 | -11.1 | /
Cc1cc(OCC(=O)NCc2ccccn2)c2c(C)c(C)c(=O)oc2c1 | 18.7 | 23.3 | 7.4 | 5.6 | -30.1 | -1.7 | /
O=C1c2ccccc2-c2onc3ccc(NCc4ccco4)c1c23 | 23.3 | 58.0* | 15.4 | 13.9 | 50.5 | 43.6 | 25.2
CCOC(=O)C1=C(CC)Nc2ccccc2N=C1NC(=O)c1cc(C)on1 | / | 8.7 | / | / | / | -0.3 | /
COC(=O)C(NC(=O)CCc1nnc2ccc(N3CCCCC3)nn12)C(C)C (configuration not stated) | -1.5 | 17.0 | -5.3 | 12.4 | -9.9 | -2.2 | /
Cc1ccc(C(=O)N2CCCCC2)cc1NC1=C(Cl)C(=O)N(Cc2ccccc2)C1=O | / | 56.4* | / | / | / | / | 49.9* | Full FLuc ctr=64.0*
O=C1N/C(=C\c2ccc(N3CCOCC3)c(F)c2)C(=O)N1Cc1ccccc1 | 13.3 | 72.5* | -4.5 | 0.0 | 51.9 | 28.1 | 40.2* | Full FLuc ctr=73.6*
CN(Cc1cnc2nc(N)nc(N)c2n1)c1ccc(C(=O)N[C@@H](CCC(=O)O)C(=O)O)cc1 | 88.5* | 46.5 | -6.6 | 1.3 | 85.9*! | 4.6 | 71.8* | Full FLuc ctr=29.8
O=C(NCCOc1ccccc1)c1ccccc1Cl | 2.9 | -61.8 | -8.9 | -4.5 | -10.8 | -4.7 | /
CCOc1ccccc1C1c2[nH]c3ccccc3c2C[C@H]2C(=O)N(C3CCN(Cc4ccccc4)CC3)CC(=O)N12 (some centres not stated) | -0.1 | 61.9* | 3.8 | 62.1* | 7.7 | 6.6 | 51.3* | Full FLuc ctr=66.8*
CC(C(=O)OCC(=O)N(C)C1(C#N)CCCCC1)N1C(=O)c2ccccc2C1=O (configuration not stated) | / | -18.5 | / | / | -16.1 | -6.3 | /
CCOC(=O)C1CCCN(Cc2cccc(Cl)c2)C1 (configuration not stated) | 2.9 | 18.9 | -11.9 | 37.3 | -3.2 | -0.9 | /
O=C(NC(=S)Nc1cccnc1)c1cccs1 | 0.6 | 7.5 | -12.4 | -14.4 | / | -2.9 | /
Cn1ncc(SCc2ccccc2)c(Cl)c1=O | -2.2 | 52.4* | -7.6 | -46.7 | -7.3 | 5.6 | 18.5
O=[N+]([O-])c1cc([N+](=O)[O-])c(Oc2ccc(Br)cc2Br)cc1NN1CCCCC1 | 3.6 | 8.2 | -10.7 | -13.3 | 19.4 | 2.7 | /
COc1ccc(C2(C)NC(=O)N(CC(=O)Nc3ccc(-c4nc5ccc(C)cc5s4)cc3)C2=O)cc1 (configuration not stated) | 9.7 | -122.2 | 4.8 | 41.6 | -25.4 | 3.8 | /
CC1=CC(=O)C(C(C)C)=C/C1=C(\c1cc(C(C)C)c(OP(=O)(O)O)cc1C)c1ccccc1C(=O)O | 3.1 | 75.3* | -4.9 | -8.4 | 101.3* | 3.7 | 67.5* | Full FLuc ctr=50.3*
SMILES | SKKanGAS inh | Mdm2-MdmX inh | Calb FLC | T cruzi repl | CSC inhib | Beta cell apopt | Mdm2 MdmX conf | others
CCN(CC)CCNC(=O)c1ccc(NC(=O)c2ccc(COc3ccccc3)cc2)cc1 | 1.4 | 82.7* | 6.1 | 13.9 | -6.2 | 0.7 | 33.7
CC(C)c1ccc(NC(=O)COC(=O)[C@@H]2CCCN2C(=O)c2cccs2)cc1 | / | 12.9 | / | / | -11.4 | -1.7 | /
CCC1CCCCN1S(=O)(=O)c1ccc(C(=O)N(CCCN(C)C)c2nc3cc4c(cc3s2)OCO4)cc1 (configuration not stated) | 0.6 | 63.0* | -3.4 | 24.2 | 4.2 | -4.8 | 43.0* | Full FLuc ctr=58.5*
CCCN1C(=O)C(=O)c2cc(Cl)ccc21 | / | 72.7* | / | / | 10.1 | -11.9 | 66.6* | Full FLuc ctr=45.4*
CCCCn1c(SCc2c(C)noc2C)nc2cc(S(N)(=O)=O)ccc21 | -4.3 | 75.5* | -5.0 | 4.5 | -15.5 | -16.9 | 59.5* | Full FLuc ctr=61.6*
Nc1c(C(=O)NC2CCCC2)c2nc3ccccc3nc2n1/N=C/c1cccnc1 | 5.5 | 51.1* | 2.7 | 23.6 | 45.0 | 0.9 | 23.1
Cc1ccc(/C=C/C(=O)c2c(C)cc(C)[nH]c2=O)cc1 | -1.6 | 70.3* | 27.0 | -2.6 | / | / | 44.7* | Full FLuc ctr=50.8*
CC1=NN(c2ccccc2)C(=O)/C1=C/C=C/c1ccccc1 | -1.4 | 64.9* | 14.1 | 1.5 | 83.6* | / | 52.2* | Full FLuc ctr=49.2*
CCC1=C(c2cc(OC)c(OC)c(OC)c2)C2(CCCC2)C(=O)O1 | 2.7 | -3.2 | -21.7 | -2.0 | 2.3 | -7.7 | /
CSc1ccccc1C(=O)OCC(=O)Nc1ccc(N2CCOCC2)cc1 | / | -11.1 | / | / | -3.6 | 1.6 | /
CCN(C[C@H]1N[C@@](C)(C(=O)OC)[C@H]2C(=O)N(C)C(=O)[C@@H]12)S(=O)(=O)c1ccc(OC)cc1 | / | 10.1 | / | / | / | / | /
COc1ccc(S(=O)(=O)Nc2cc3c4c(c2)CC(=O)N4CCC3)cc1C | -0.2 | 9.6 | 5.5 | -14.7 | 0.3 | 3.7 | /
COC(=O)C1=C(C)N(Cc2ccccc2)C(=NCc2ccccc2)N[C@H]1c1cccc(F)c1 | 8.3 | 74.2* | 14.0 | 18.0 | 27.5 | 26.3 | 37.6 | Full FLuc ctr=47.0*
O=C(c1ccccc1)C(Nc1ccccn1)c1ccccc1 (configuration not stated) | 0.6 | 19.0 | 19.6 | 8.0 | 4.5 | -6.7 | /
CN(C)c1ccc(NS(=O)(=O)c2cc3c4c(c2)CC(=O)N4CCC3)cc1 | 6.3 | 5.6 | 1.4 | 5.8 | -22.1 | -3.1 | /
